According to ChEMBL document CHEMBL1123103, “Pyrimidinones. 1. 2-Amino-5-halo-6-aryl-4(3H)-pyrimidinones. Interferon-inducing antiviral agents” (1985):
Calls of active or inactive are those of the source. The rule behind the calls is not given here.

What was measured:
Semliki Forest virus [1] = assay: Antiviral activity against Forest virus (SFV); format: functional
Summary of the method: (§1)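 ICR or CD-1 mice of both sexes got one drug dose by the route in the line (ip, po or sc). The drug was a suspension in 0.9% NaCl or in a CMC/polysorbate 80/benzyl alcohol/NaCl vehicle. […] Deaths were recorded daily for 6 days, 24 mice/group. ED50 is the minimal dose protecting 50% of mice, by probit analysis.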

[2] = test system: Vesicular stomatitis virus; assay: Evaluation for serum interferon response from a single 800 mg/kg intraperitoneal administration in vesicular stomatitis virus on […] cells.; format: functional
Summary of the method: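 Mice got a single ip 800 mg/kg dose. Blood was drawn 3, 6, 8 and 12 h later from five mice per group and pooled. Interferon titer was measured by plaque reduction with vesicular stomatitis virus on L929 cells. Titer is the reciprocal serum dilution cutting plaques by 50% versus untreated cultures. Peak response within 24 h was banded: ≥2000, ~500-1000, ~50-500, ~10-50 U/mL.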

Semliki Forest virus [3] = assay: Effective dose administered perorally againist Forest virus infected mice; format: functional; conditions: po; summary of the method: as §1
Semliki Forest virus [4] = assay: Effective dose administered subcutaneously againist Forest virus infected mice; format: functional; conditions: sc; summary of the method: as §1
Human alphaherpesvirus 1 = assay: Intraperitoneal administration against herpes simplex virus type-1 (HSV-1) infected mice; format: functional
Summary of the method: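 ICR or CD-1 mice got drug ip in saline as the total daily dose (mg/kg/day). It was split into doses at -40, -28, -20, -3 and +3 h relative to ip inoculation with 5.6×10^4 pfu HSV-1. Mice were followed for 22 days, 15/group. Protection index = (control mortality − treated mortality)/control mortality; >0.25 counted active. Only the lowest protective dose is recorded.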

Semliki Forest virus [5] = assay: Effective dose administered intraperitoneally againist Forest virus infected mice; format: functional, organism-based
Summary of the method: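 Drug was suspended in 0.9% NaCl or in a carboxymethylcellulose/polysorbate 80/benzyl alcohol/NaCl vehicle. Deaths were recorded daily for 6 days, with 24 mice per group. The ED50 is the minimal dose protecting 50% of mice, calculated by probit analysis.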

Compound | ED50 (Semliki Forest virus [1]) [mg/kg] | IFN [2] | ED50 (Semliki Forest virus [3]) [mg/kg] | ED50 (Semliki Forest virus [4]) [mg/kg] | Protection index (Human alphaherpesvirus 1) | ED50 (Semliki Forest virus [5])
Nc1nc(O)c(I)c(-c2ccc(OCc3ccccc3)cc2)n1 | > 400 | – | – | – | – | –
Nc1nc(O)c(I)c(-c2ccc(C(=O)O)cc2)n1 | 380 | – | – | – | – | –
Nc1nc(O)c(Cl)c(-c2ccccc2)n1 | 100 | >=2000 ml | 90 | 105 | 0.62 | –
Nc1nc(O)c(Br)c(-c2cccnc2)n1 | 75 | – | > 400 | > 400 | 0.45 | –
Nc1nc(O)c(Br)c(-c2cccc(F)c2F)n1 | 115 | >=2000 ml | 330 | – | 0.54 | –
Nc1nc(O)c(Cl)c(-c2cccc(O)c2)n1 | – | – | – | – | 0.5 | –
Nc1nc(O)c(Br)c(-c2ccccn2)n1 | 75 | >=2000 ml | 310 | 65 | – | –
Nc1nc(O)c(I)c(-c2cc(Cl)cc(Cl)c2)n1 | 140 | 50 units/mL | > 400 | 225 | 0.4 | –
Nc1nc(O)c(I)c(-c2cccnc2)n1 | 130 | 50 units/mL | > 400 | 175 | 0 | –
N#Cc1ccc(-c2nc(N)nc(O)c2I)cc1 | – | – | – | – | 0 | inactive
COc1cccc(-c2nc(N)nc(O)c2Br)c1OC | – | – | – | – | – | inactive
Nc1nc(O)c(I)c(-c2cc(F)cc(F)c2)n1 | 230 | >=2000 ml | > 400 | – | 0 | –
Nc1nc(O)c(I)c(-c2ccc(F)cc2)n1 | 245 | >=2000 ml | 260 | 250 | 0.29 | –
Nc1nc(O)c(Br)c(-c2cnccn2)n1 | 65 | – | > 400 | 365 | – | –
Nc1nc(O)c(I)c(-c2ccccc2)n1 | 50 | 50 units/mL | > 400 | 25 | 0.86 | –
Nc1nc(O)c(Br)c(-c2cc(Cl)ccc2Cl)n1 | 180 | >=2000 ml | > 400 | > 400 | – | –
Nc1nc(O)c(Br)c(-c2ccccc2O)n1 | – | – | – | – | – | inactive
Nc1nc(O)c(Br)c(-c2ccco2)n1 | 295 | 50 units/mL | > 400 | > 400 | 0.14 | –
Nc1nc(O)c(Cl)c(-c2ccccc2O)n1 | – | – | – | – | 0.61 | –
CCOc1cccc(-c2nc(N)nc(O)c2I)c1 | – | – | – | – | 0 | –
CCOCCOc1cccc(-c2nc(N)nc(O)c2I)c1 | – | – | – | – | 0.21 | –
Nc1nc(O)c(Br)c(-c2cccc(O)c2)n1 | – | – | – | – | 0 | inactive
Nc1nc(=O)c(Br)c(-c2ccccc2)[nH]1 [BROPIRIMINE] | 100 | – | 100 | 50 | 0.6 | –
Nc1nc(O)c(Cl)c(-c2cccc(Cl)c2)n1 | 135 | 50 units/mL | > 400 | > 400 | 0.86 | –

Compound | ED50 (Semliki Forest virus [1]) [mg/kg] | IFN [2] | ED50 (Semliki Forest virus [3]) [mg/kg] | ED50 (Semliki Forest virus [4]) [mg/kg] | Protection index (Human alphaherpesvirus 1) | ED50 (Semliki Forest virus [5])
Nc1nc(O)c(Br)c(-c2c(F)cc(F)cc2F)n1 | – | – | – | – | 0 | inactive
Nc1nc(O)c(I)c(-c2cc(F)ccc2F)n1 | 95 | >=2000 ml | > 400 | – | 0 | –
Nc1nc(O)c(I)c(-c2ccccc2Cl)n1 | 90 | – | – | – | 0.13 | –
Cc1ccccc1-c1nc(N)nc(O)c1I | 175 | – | > 400 | 205 | 0.13 | –
Nc1nc(O)c(I)c(-c2cccc(F)c2F)n1 | > 400 | >=2000 ml | 365 | – | 0.34 | –
Nc1nc(O)c(Cl)c(-c2ccc(OCc3ccccc3)cc2)n1 | – | – | – | – | – | inactive
Nc1nc(O)c(I)c(-c2cccc([N+](=O)[O-])c2)n1 | 90 | >=2000 ml | > 400 | 155 | 0.6 | –
Nc1nc(O)c(I)c(-c2cccc(I)c2)n1 | 125 | 50 units/mL | – | – | 0.53 | –
Nc1nc(O)c(Cl)c(-c2ccccc2Cl)n1 | 300 | 50 units/mL | – | – | – | –
COc1ccccc1-c1nc(N)nc(O)c1Cl | 20 | 50 units/mL | > 400 | – | 0.53 | –
Nc1nc(O)c(I)c(-c2cc(Cl)ccc2Cl)n1 | 305 | >=2000 ml | 75 | 115 | 0 | –
Nc1nc(O)c(Cl)c(-c2cc(F)cc(F)c2)n1 | 185 | 50 units/mL | > 400 | – | 0.5 | –
Nc1nc(O)c(Cl)c(-c2cccc([N+](=O)[O-])c2)n1 | 140 | 50 units/mL | > 400 | 380 | 0.92 | –
COc1cc(OC)cc(-c2nc(N)nc(O)c2I)c1 | 55 | – | – | – | – | –
COc1ccccc1-c1nc(N)nc(O)c1Br | 15 | 50 units/mL | > 400 | 100 | 0.92 | –
Nc1cccc(-c2nc(N)nc(O)c2Br)c1 | – | – | – | – | – | inactive
Nc1nc(O)c(Br)c(-c2ccccc2Cl)n1 | 285 | – | – | – | – | –
Nc1nc(O)c(I)c(-c2ccncc2)n1 | 365 | – | > 400 | > 400 | – | –
Nc1nc(O)c(Cl)c(-c2cc(Cl)ccc2Cl)n1 | 120 | >=2000 ml | 200 | 115 | 0.47 | –
Nc1nc(O)c(Cl)c(-c2cccc(I)c2)n1 | – | – | – | – | – | inactive
Nc1nc(O)c(I)c(-c2ccccn2)n1 | 215 | >=2000 ml | 235 | > 400 | – | –
Nc1nc(O)c(Br)c(-c2ccoc2)n1 | > 400 | – | – | – | – | –
COc1cc(OC)cc(-c2nc(N)nc(O)c2Cl)c1 | 90 | – | – | – | – | –
Nc1nc(O)c(Br)c(-c2cc(F)cc(F)c2)n1 | 150 | 50 units/mL | – | – | 0 | –

Compound | ED50 (Semliki Forest virus [1]) [mg/kg] | IFN [2] | ED50 (Semliki Forest virus [3]) [mg/kg] | ED50 (Semliki Forest virus [4]) [mg/kg] | Protection index (Human alphaherpesvirus 1) | ED50 (Semliki Forest virus [5])
COc1cccc(-c2nc(N)nc(O)c2Cl)c1OC | – | – | – | – | – | inactive
Nc1nc(O)c(Br)c(-c2cc(F)ccc2F)n1 | 165 | >=2000 ml | > 400 | – | 0 | –
Cc1ccccc1-c1nc(N)nc(O)c1Br | 60 | – | > 400 | > 400 | 0.2 | –
Nc1nc(O)c(I)c(-c2c(F)cc(F)cc2F)n1 | – | – | – | – | 0 | inactive
CCOc1cccc(-c2nc(N)nc(O)c2Br)c1 | – | – | – | – | 0.4 | –
Nc1nc(O)c(Br)c(-c2ccc(OCc3ccccc3)cc2)n1 | – | – | – | – | – | inactive
Nc1nc(O)c(I)c(-c2c(F)cccc2F)n1 | 285 | – | – | – | – | –
Nc1nc(O)c(Cl)c(-c2cccc3ccccc23)n1 | 80 | – | > 400 | > 400 | 0.54 | –
Nc1nc(O)c(I)c(-c2cccc(C(F)(F)F)c2)n1 | 160 | >=2000 ml | > 400 | > 400 | 0.36 | –
Nc1nc(O)c(Br)c(-c2cccc([N+](=O)[O-])c2)n1 | 140 | – | > 400 | > 400 | 0.53 | –
Nc1nc(O)c(Br)c(-c2cccc(I)c2)n1 | 355 | – | 170 | > 400 | – | –
CCOc1cccc(-c2nc(N)nc(O)c2Cl)c1 | – | – | – | – | 0.13 | –
COc1ccccc1-c1nc(N)nc(O)c1I | 25 | 50 units/mL | > 400 | 120 | 0.69 | –
Nc1nc(O)c(Br)c(-c2cc(Br)c(O)c(Br)c2)n1 | – | – | – | – | – | inactive
Nc1nc(O)c(Br)c(-c2ccc(Cl)c(Cl)c2)n1 | 215 | – | > 400 | > 400 | 0.29 | –
COc1cccc(-c2nc(N)nc(O)c2I)c1OC | – | – | – | – | – | inactive
Nc1nc(O)c(Cl)c(-c2ccc(F)cc2)n1 | 300 | – | > 400 | 355 | 0.85 | –
Nc1nc(O)c(Br)c(-c2cccc(Cl)c2)n1 | 30 | >=2000 ml | > 400 | 300 | 0.78 | –
Nc1nc(O)c(I)c(-c2ccc(Cl)c(Cl)c2)n1 | 115 | >=2000 ml | > 400 | 240 | 0.36 | –
Nc1nc(O)c(Cl)c(-c2ccc(Cl)c(Cl)c2)n1 | 225 | – | > 400 | > 400 | 0 | –
CCOCCOc1cccc(-c2nc(N)nc(O)c2Br)c1 | – | – | – | – | 0.55 | –
COc1cc(OC)cc(-c2nc(N)nc(O)c2Br)c1 | 15 | – | – | – | – | –
Nc1nc(O)c(Cl)c(-c2ccco2)n1 | 120 | – | – | – | – | –
